What was measured:
blood glucose = assay: Hypoglycemic effect of insulin formulations; assay type: in vivo, BALB/c mice; settings: fasted mice, s.c., 2 IU/kg
Method in brief: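 Healthy BALB/c mice, 6-7 weeks old, were fasted overnight with water only and kept fasted throughout, n=6 per group. They received a subcutaneous injection at an insulin dose of 2 IU/kg, either free insulin or insulin loaded in nanocarriers at a 1/10 insulin:polymer mass ratio. Blood glucose was followed with a glucose meter over 0-6 h. Area above the curve was calculated by the trapezoidal method.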

SKOV-3 cells = assay: Intracellular uptake of RB-BSA by confocal microscopy; assay type: cell-based; settings: BSA ~60 μg/mL, 2 h, 37 °C
Method in brief: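 SKOV-3 cells in McCoy's 5A with 10% FBS were seeded at 5 × 10⁴ per well and allowed to adhere for 24 h. Lysosomes were labelled with LysoTracker Green DND-26 for 30 min at 37 °C. Rhodamine B-labelled BSA, free or nanocarrier-loaded (final BSA ~60 μg/mL), was added for 2 h. Cells were washed three times with PBS, fixed in 4% paraformaldehyde for 15 min at room temperature, DAPI-stained and imaged by laser scanning confocal microscopy.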

| Substance | glycemic decrease (blood glucose; 30 min after injection, n=6) | blood glucose recovery, % of basal level (blood glucose; after 2 h) | time of maximal blood glucose drop (nadir) (blood glucose; n=6) | cellular uptake of RB-BSA (free or loaded in the nanocarrier) (SKOV-3 cells) |
| --- | --- | --- | --- | --- |
| insulin: insulin (MW: 5807 Da) | 32% | 80% | 1 h |  |
| RB-BSA: Rhodamine B (RB)-labeled BSA, model protein |  |  |  | minimal |

— article PMC6585461 (Biomaterials, 2019)
